From ChEMBL document CHEMBL5678813, “Optimization of a novel series of N-phenylindoline-5-sulfonamide-based acyl CoA:monoacylglycerol acyltransferase-2 inhibitors: Mitigation of CYP3A4 time-dependent inhibition and phototoxic liabilities” (Bioorg Med Chem, 2015)

What was measured:
[1] = biological target: T1, Diacylglycerol O-acyltransferase 1 (Homo sapiens, UniProt O75907); experiment: Inhibition of N-terminal FLAG-tagged full-length human DGAT1 expressed in recombinant baculovirus infected Sf21 cells using [1-14C]-oleoyl-CoA and 1,2-dioleoyl-glycerol as substrate incubated for 40 mins by TLC analysis
T1 sequence (O75907 whole entry): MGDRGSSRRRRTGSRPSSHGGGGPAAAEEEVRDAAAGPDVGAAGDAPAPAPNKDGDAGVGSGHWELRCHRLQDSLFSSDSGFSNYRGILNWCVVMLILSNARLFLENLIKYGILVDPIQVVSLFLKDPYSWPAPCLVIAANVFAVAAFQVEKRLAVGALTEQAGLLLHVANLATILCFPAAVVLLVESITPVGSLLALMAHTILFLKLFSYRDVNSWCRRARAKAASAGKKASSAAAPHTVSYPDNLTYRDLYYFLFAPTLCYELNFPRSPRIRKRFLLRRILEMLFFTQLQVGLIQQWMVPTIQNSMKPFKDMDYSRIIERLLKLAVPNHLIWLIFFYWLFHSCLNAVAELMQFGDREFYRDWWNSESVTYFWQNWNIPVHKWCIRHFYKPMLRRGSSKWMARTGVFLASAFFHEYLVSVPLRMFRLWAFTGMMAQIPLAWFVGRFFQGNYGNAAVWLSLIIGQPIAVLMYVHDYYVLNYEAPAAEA
How it was run: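 Membranes from baculovirus-infected Sf-21 cells, each enzyme at 30 µg/mL, incubated with 5 µM [1-14C]-oleoyl-CoA and 40 µM 1,2-dioleoyl-glycerol for 40 min at 32 °C. Lipids extracted by modified Bligh & Dyer, resolved on silica TLC, and radioactivity incorporated into lipids quantified.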

[2] = biological target: T2, Sterol O-acyltransferase 1 (Homo sapiens, UniProt P35610); experiment: Inhibition of N-terminal FLAG-tagged full-length human ACAT1 expressed in recombinant baculovirus infected Sf21 cells using [1-14C]-oleoyl-CoA and cholesterol as substrate incubated for 40 mins by TLC analysis
T2 sequence (P35610 whole entry): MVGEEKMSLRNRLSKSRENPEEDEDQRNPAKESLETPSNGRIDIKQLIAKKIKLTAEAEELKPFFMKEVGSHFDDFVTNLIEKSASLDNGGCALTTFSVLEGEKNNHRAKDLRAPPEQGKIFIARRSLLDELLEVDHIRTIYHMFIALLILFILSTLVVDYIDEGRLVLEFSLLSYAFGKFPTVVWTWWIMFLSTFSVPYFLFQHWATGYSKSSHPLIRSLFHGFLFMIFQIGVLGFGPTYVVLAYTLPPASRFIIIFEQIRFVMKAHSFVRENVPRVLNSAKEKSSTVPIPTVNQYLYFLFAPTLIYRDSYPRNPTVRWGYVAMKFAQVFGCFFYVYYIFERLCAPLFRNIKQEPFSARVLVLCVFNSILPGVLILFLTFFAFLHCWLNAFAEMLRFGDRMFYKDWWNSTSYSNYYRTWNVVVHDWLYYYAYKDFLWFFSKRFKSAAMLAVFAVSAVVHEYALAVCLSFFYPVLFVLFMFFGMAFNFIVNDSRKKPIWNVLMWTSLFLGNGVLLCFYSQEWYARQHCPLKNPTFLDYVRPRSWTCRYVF
How it was run: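 Sf-21 insect cell membranes from baculovirus infection, prepared in pH 7.4 phosphate/sucrose/KCl buffer. Enzyme at 30 µg/mL reacted with 5 µM [1-14C]-oleoyl-CoA and 100 µM cholesterol for 40 min at 32 °C. Lipids extracted by modified Bligh & Dyer, separated on silica TLC (hexane/ethyl ether/acetic acid), and radioactivity imaged.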

CYP1A2 = biological target: T3, CYP1A2 (Homo sapiens, UniProt P05177); experiment: Reversible inhibition of CYP1A2 in human liver microsomes using tacrine as substrate at 10 uM incubated for 10 mins by LC/MS/MS analysis relative to control; assay type: ADME, Microsome; settings: probe tacrine
T3 sequence (P05177 whole entry): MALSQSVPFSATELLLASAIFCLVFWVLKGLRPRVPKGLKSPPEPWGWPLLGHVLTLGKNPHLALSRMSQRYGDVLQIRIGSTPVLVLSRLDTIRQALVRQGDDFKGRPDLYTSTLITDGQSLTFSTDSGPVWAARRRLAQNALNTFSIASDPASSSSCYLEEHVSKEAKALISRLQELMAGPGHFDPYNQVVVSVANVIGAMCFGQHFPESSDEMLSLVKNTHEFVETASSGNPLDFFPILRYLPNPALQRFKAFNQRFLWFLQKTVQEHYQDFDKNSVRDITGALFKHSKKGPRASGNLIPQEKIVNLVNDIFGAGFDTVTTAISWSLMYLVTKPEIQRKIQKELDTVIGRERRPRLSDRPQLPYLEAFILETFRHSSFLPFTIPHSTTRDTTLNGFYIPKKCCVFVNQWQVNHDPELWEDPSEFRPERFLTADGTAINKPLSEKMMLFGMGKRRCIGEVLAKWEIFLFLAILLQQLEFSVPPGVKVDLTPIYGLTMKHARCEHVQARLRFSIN
How it was run: (§1)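 Human liver microsomes at 0.1 mg/mL incubated 10 min at 37 °C with isoform-specific substrate and 10 µM test compound. Pairs: 1A2 tacrine/1-hydroxytacrine; 2C8 paclitaxel/6α-hydroxypaclitaxel; 2C9 tolbutamide/4-hydroxytolbutamide; 2D6 dextromethorphan/dextrorphan; 3A4 midazolam/1'-hydroxymidazolam. Stopped with acetonitrile/water; metabolite measured by LC/MS/MS.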

CYP2C8 = biological target: T4, CYP2C8 (Homo sapiens, UniProt P10632); experiment: Reversible inhibition of CYP2C8 in human liver microsomes using paclitaxel as substrate at 10 uM incubated for 10 mins by LC/MS/MS analysis relative to control; assay type: ADME, Microsome; settings: probe paclitaxel; how it was run: as §1
T4 sequence (P10632 whole entry): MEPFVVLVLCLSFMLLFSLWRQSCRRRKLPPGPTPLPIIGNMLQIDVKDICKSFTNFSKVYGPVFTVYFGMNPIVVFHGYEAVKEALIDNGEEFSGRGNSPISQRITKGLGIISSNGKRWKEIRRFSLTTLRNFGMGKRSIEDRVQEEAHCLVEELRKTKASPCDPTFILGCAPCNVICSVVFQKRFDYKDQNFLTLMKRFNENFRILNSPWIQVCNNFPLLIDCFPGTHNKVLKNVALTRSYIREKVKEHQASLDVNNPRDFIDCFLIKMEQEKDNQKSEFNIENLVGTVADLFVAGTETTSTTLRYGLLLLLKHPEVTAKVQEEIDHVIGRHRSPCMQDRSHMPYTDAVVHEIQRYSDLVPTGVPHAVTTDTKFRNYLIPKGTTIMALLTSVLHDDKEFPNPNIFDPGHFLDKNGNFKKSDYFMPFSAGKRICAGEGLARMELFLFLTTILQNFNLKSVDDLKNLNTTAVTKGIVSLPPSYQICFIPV

[3] = 1-Octanol/aqueous buffer partition coefficient, logD of the compound at pH 7.4 by HPLC analysis; assay type: physicochemical

Cn1nc(C(F)(F)F)cc1-c1cnc(N2CCc3cc(S(=O)(=O)Nc4c(F)cc(Cl)cc4F)cc(N4CCCC4=O)c32)nc1 [TP-020]
IC50 [1]: > 10 µM
IC50 [2]: > 10 µM
inhibition at 10 min, 10 µM (CYP1A2): < 10%
inhibition at 10 min, 10 µM (CYP2C8): 32%
logD [3]: 2.8
